Reference: ChEMBL document CHEMBL3611988, “Design and synthesis of 4-benzylpiperidine carboxamides as dual serotonin and norepinephrine reuptake inhibitors” (Bioorg Med Chem, 2015)

Tests used:
Assay type in all cases: cell-based
[1] = target: T1, Sodium-dependent serotonin transporter (Homo sapiens, UniProt P31645); assay: Inhibition of human SERT expressed in HEK293 cells assessed as reduction of serotonin reuptake using [3H]-SERT at 1 uM after 15 mins by liquid scintillation counting relative to venlafaxine HCl
How it was run: (§1)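 HEK-293 cells stably transfected with hSERT or hNET, grown at 37 °C in 5% CO2, seeded in poly-lysine-coated 24-well plates for 24 h. Washed, then preincubated with test drug in uptake buffer (Tris/HEPES, NaCl, KCl, CaCl2, MgSO4, ascorbic acid, glucose; pH 7.1) at 37 °C for 15–20 min. Radiolabelled substrate added at 20 nM final for about 5 min at 37 °C. Cells washed three times with ice-cold buffer and lysed in 1% SDS.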
Target sequence in this assay (P31645 whole entry, looked up): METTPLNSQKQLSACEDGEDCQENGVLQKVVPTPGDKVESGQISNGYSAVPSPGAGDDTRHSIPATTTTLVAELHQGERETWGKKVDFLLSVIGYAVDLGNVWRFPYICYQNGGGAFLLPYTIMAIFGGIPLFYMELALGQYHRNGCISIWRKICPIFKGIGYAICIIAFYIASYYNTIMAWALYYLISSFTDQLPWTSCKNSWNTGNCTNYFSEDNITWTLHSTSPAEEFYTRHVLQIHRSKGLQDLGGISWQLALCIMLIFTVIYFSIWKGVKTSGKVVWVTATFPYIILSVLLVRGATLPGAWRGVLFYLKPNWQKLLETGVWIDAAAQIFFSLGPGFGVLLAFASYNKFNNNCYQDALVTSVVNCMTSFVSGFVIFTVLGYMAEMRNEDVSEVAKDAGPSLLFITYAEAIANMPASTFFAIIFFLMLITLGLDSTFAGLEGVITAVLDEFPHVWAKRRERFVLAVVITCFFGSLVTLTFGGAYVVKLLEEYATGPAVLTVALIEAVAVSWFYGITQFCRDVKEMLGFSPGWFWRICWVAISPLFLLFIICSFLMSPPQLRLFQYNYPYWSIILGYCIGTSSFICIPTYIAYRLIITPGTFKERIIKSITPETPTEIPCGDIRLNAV

[2] = target: T2, Sodium-dependent noradrenaline transporter (Homo sapiens, UniProt P23975); assay: Inhibition of human NET expressed in HEK293 cells assessed as reduction of […] reuptake using [3H]-NET at 1 uM after 15 mins by liquid scintillation counting relative to GBR-12909; how it was run: as §1
T2 sequence (P23975 whole entry): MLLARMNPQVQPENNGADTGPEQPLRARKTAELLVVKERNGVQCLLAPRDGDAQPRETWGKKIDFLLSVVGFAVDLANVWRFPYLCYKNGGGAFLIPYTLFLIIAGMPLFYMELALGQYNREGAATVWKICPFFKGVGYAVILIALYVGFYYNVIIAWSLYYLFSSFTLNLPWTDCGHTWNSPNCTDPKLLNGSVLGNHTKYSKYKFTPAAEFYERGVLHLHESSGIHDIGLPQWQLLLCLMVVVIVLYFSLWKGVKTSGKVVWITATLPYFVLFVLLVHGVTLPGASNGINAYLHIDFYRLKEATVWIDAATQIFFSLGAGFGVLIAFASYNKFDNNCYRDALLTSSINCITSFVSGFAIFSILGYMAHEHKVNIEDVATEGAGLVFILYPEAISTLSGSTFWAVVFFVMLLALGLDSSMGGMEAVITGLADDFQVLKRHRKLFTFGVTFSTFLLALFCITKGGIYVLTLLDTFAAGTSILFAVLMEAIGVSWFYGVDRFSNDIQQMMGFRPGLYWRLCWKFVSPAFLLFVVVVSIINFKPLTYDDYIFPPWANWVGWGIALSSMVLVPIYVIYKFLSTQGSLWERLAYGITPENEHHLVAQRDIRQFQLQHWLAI

[3] = target: T2, Sodium-dependent noradrenaline transporter; assay: Inhibition of human NET expressed in HEK293 cells assessed as reduction of […] reuptake using [3H]-NET at 3 uM after 15 mins by liquid scintillation counting relative to venlafaxine HCl; how it was run: as §1
[4] = target: T1, Sodium-dependent serotonin transporter; assay: Inhibition of human SERT expressed in HEK293 cells assessed as reduction of serotonin reuptake using [3H]-SERT after 15 mins by liquid scintillation counting
Target sequence in this assay (P31645 whole entry): as the sequence (P31645 whole entry, looked up) above

[5] = target: T2, Sodium-dependent noradrenaline transporter; assay: Inhibition of human NET expressed in HEK293 cells assessed as reduction of […] reuptake using [3H]-NET after 15 mins by liquid scintillation counting; how it was run: as §1

SMILES	Ratio [1]	Ratio [2]	Ratio [3]	IC50 [4]	IC50 [5]
O=C(NCCN1CCC(Cc2ccccc2)CC1)c1ccc2cc(Br)ccc2c1	0.51	0.83	–	–	–
O=C(NCCCN1CCC(Cc2ccccc2)CC1)c1ccc2ccccc2n1	0.85	–	0.62	–	–
O=C(NCCN1CCC(Cc2ccccc2)CC1)C(c1ccccc1)c1ccccc1	0.29	–	1.04	–	–
O=C(NCCCN1CCC(Cc2ccccc2)CC1)c1ccc2ccccc2c1	0.95	1.03	–	108 nM	342 nM
O=C(NCCN1CCC(Cc2ccccc2)CC1)c1cc(Cl)cc(Cl)c1	0.64	1	–	–	–
O=C(NCCCN1CCC(Cc2ccccc2)CC1)c1cc2ccccc2[nH]1	0.84	–	1.72	546 nM	268 nM
O=C(NCCN1CCC(Cc2ccccc2)CC1)c1cc2ccccc2o1	0.78	–	1.09	–	–
O=C(NCCN1CCC(Cc2ccccc2)CC1)c1ccc2ccccc2n1	1.03	0.53	–	786 nM	275 nM
O=C(NCCCN1CCC(Cc2ccccc2)CC1)C(c1ccc(Cl)cc1)c1ccc(Cl)cc1	0.19	–	1.37	–	–
COc1ccc2cc(C(=O)NCCN3CCC(Cc4ccccc4)CC3)ccc2c1	0.63	–	1.97	–	–
O=C(NCCCN1CCC(Cc2ccccc2)CC1)c1cc2ccccc2s1	1.1	–	1.8	449 nM	4750 nM

The remaining lines, values ahead:

Ratio [1]	Ratio [2]	Ratio [3]	IC50 [4]	IC50 [5]	SMILES
0.91	0.1	–	–	–	O=C(NCCN1CCC(Cc2ccccc2)CC1)c1cccc2ccccc12
0.6	1.32	–	–	–	O=C(NCCCN1CCC(Cc2ccccc2)CC1)c1cccc2ccccc12
0.98	1	–	323 nM	238 nM	COc1ccc2cc(C(=O)NCCCN3CCC(Cc4ccccc4)CC3)ccc2c1
0.26	–	1.19	–	–	O=C(NCCCN1CCC(Cc2ccccc2)CC1)C(c1ccccc1)c1ccccc1
0.8	1.27	–	–	–	O=C(NCCN1CCC(Cc2ccccc2)CC1)c1ccc2ccccc2c1
0.98	–	1.49	986 nM	472 nM	O=C(NCCN1CCC(Cc2ccccc2)CC1)c1ccc(-c2ccccc2)cc1
0.58	–	1.49	–	–	O=C(NCCN1CCC(Cc2ccccc2)CC1)c1cc2ccccc2[nH]1
0.83	1.12	–	422 nM	267 nM	O=C(NCCCN1CCC(Cc2ccccc2)CC1)c1cc(Cl)cc(Cl)c1
0.77	–	1.92	–	–	O=C(NCCN1CCC(Cc2ccccc2)CC1)c1cc2ccccc2s1
1.01	–	1.59	56 nM	153 nM	O=C(NCCCN1CCC(Cc2ccccc2)CC1)c1ccc(-c2ccccc2)cc1
0.84	–	1.54	500 nM	621 nM	O=C(NCCCN1CCC(Cc2ccccc2)CC1)c1cc2ccccc2o1
0.4	–	1.54	–	–	O=C(NCCN1CCC(Cc2ccccc2)CC1)C(c1ccc(Cl)cc1)c1ccc(Cl)cc1
1.11	0.94	–	1910 nM	885 nM	O=C(NCCCN1CCC(Cc2ccccc2)CC1)c1ccc2cc(Br)ccc2c1
